From ChEMBL document CHEMBL2401716, “Design and stereoselective synthesis of novel isosteviol-fused pyrazolines and pyrazoles as potential anticancer agents” (Eur J Med Chem, 2013) come the findings set out here.

What all share (assay type): functional, cell-based
Assay [1] concerns Raji. In words: Antiproliferative activity against human Raji cells after 48 hrs by MTT assay. In outline:
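Human B-lymphoma Raji line kept in RPMI-1640 with 10% FBS and 100 U/mL penicillin at 37 °C, 5% CO2, humidified. Cells were plated in 96 wells and treated with compounds for 48 h. MTT (0.5 mg/mL) was added for 4 h, then formazan was taken up in DMSO after supernatant removal and read at 570 nm. Cisplatin served as positive control.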
For orientation: Tetrazolium assays rely on reduction of a dye to a coloured formazan, in cell work by metabolically active cells.

Assay [2] concerns HeLa. Briefly: Antiproliferative activity against human HeLa cells after 48 hrs by MTT assay. In outline:
(§1)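 Cells seeded in 96-well plates and exposed to compounds for 48 h at 37 °C, 5% CO2. MTT (0.5 mg/mL) then added for 4 h. Supernatant removed, formazan dissolved in DMSO, and OD read at 570 nm. Cisplatin served as positive control.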

Assay [3] relates to A549. In words: Antiproliferative activity against human A549 cells after 48 hrs by MTT assay. Particulars: A549, 48 h. An outline of the steps:
as §1

The test system of assay [4] is SGC-7901. Briefly: Antiproliferative activity against human SGC7901 cells after 48 hrs by MTT assay. Particulars: SGC-7901, 48 h. An outline of the steps:
as §1

One may read the IC50 as the point on the concentration scale where inhibition reaches its midpoint. Consider `CCOC(=O)[C@]1(C)CCC[C@@]2(C)[C@@H]3CC[C@@]4(C)C[C@]3(CC[C@@H]21)[C@@H]1CN(c2ccc(Br)cc2)N=C14`, for which the IC50 in assay [1], in assay [2], in assay [3] and in assay [4] was over 50 µM each time.
For `CCOC(=O)[C@]1(C)CCC[C@@]2(C)[C@@H]3CC[C@@]4(C)C[C@]3(CC[C@@H]21)[C@@H]1CN(c2ccccc2C)N=C14`, the IC50 in assay [1] was 19.9 µM; in assay [2] it was over 50 µM; in assay [3], over 50 µM; in assay [4], over 50 µM.
`CCOC(=O)[C@]1(C)CCC[C@@]2(C)[C@@H]3CC[C@@]4(C)C[C@]3(CC[C@@H]21)[C@@H]1CN(c2cccc(C)c2)N=C14`: the IC50 in assay [1], in assay [2], in assay [3] and in assay [4] was over 50 µM in each case.
Take `CCOC(=O)[C@]1(C)CCC[C@@]2(C)[C@@H]3CC[C@@]4(C)C[C@]3(CC[C@@H]21)[C@@H]1CN(c2ccc(OC)cc2)N=C14`: the 50% inhibitory concentration (IC50) came to 12.2 µM in assay [1], 31.2 µM in assay [2], 17.8 µM in assay [3] and 34 µM in assay [4].
`CCOC(=O)[C@]1(C)CCC[C@@]2(C)[C@@H]3CC[C@@]4(C)C[C@]3(CC[C@@H]21)[C@@H]1CN(c2cccc([N+](=O)[O-])c2)N=C14`: the IC50 in assay [1], in assay [2], in assay [3] and in assay [4] was over 50 µM throughout.
Turning to `CCOC(=O)[C@]1(C)CCC[C@@]2(C)[C@@H]3CC[C@@]4(C)C[C@]3(CC[C@@H]21)[C@@H]1CN(c2ccc(F)cc2F)N=C14`, the IC50 in assay [1] was 13.5 µM; in assay [2], over 50 µM; in assay [3] it was over 50 µM; in assay [4], over 50 µM.
As for `CCOC(=O)[C@]1(C)CCC[C@@]2(C)[C@@H]3CC[C@@]4(C)C[C@]3(CC[C@@H]21)[C@@H]1CN(c2cc(F)ccc2F)N=C14`, the IC50 in assay [1] is 27.4 µM; in assay [2], over 50 µM; in assay [3], 20.2 µM; in assay [4], over 50 µM.
In the case of `CCOC(=O)[C@]1(C)CCC[C@@]2(C)[C@@H]3CC[C@@]4(C)C[C@]3(CC[C@@H]21)[C@@H]1CN(c2cccc(Cl)c2Cl)N=C14`, the IC50 in assay [1] was 22.1 µM; in assay [2] it was over 50 µM; in assay [3], over 50 µM; in assay [4], over 50 µM.
`CCOC(=O)[C@]1(C)CCC[C@@]2(C)[C@@H]3CC[C@@]4(C)C[C@]3(CC[C@@H]21)[C@@H]1CN(c2ccc(Cl)cc2Cl)N=C14`: the IC50 in assay [1] was 22.9 µM; in assay [2], over 50 µM; in assay [3], over 50 µM; in assay [4], over 50 µM.
Take `CCOC(=O)[C@]1(C)CCC[C@@]2(C)[C@@H]3CC[C@@]4(C)C[C@]3(CC[C@@H]21)[C@@H]1CN(c2cc(Cl)ccc2Cl)N=C14`: the IC50 was 25.6 µM in assay [1], over 50 µM in assay [2], over 50 µM in assay [3] and over 50 µM in assay [4].
On to `CCOC(=O)[C@]1(C)CCC[C@@]2(C)[C@@H]3CC[C@@]4(C)C[C@]3(CC[C@@H]21)[C@@H]1CN(c2c(Cl)cccc2Cl)N=C14`, for which the IC50 was over 50 µM in assay [1], over 50 µM in assay [2], 11.6 µM in assay [3] and over 50 µM in assay [4].
For `CCOC(=O)[C@]1(C)CCC[C@@]2(C)[C@@H]3CC[C@@]4(C)C[C@]3(CC[C@@H]21)[C@@H]1CN(c2ccc(Cl)c(Cl)c2)N=C14`, the IC50 in assay [1], in assay [2], in assay [3] and in assay [4] was over 50 µM in each case.
As to `CCOC(=O)[C@]1(C)CCC[C@@]2(C)[C@@H]3CC[C@@]4(C)C[C@]3(CC[C@@H]21)[C@@H]1CN(c2cc(Cl)cc(Cl)c2)N=C14`, the IC50 was over 50 µM in assay [1], 24.6 µM in assay [2], over 50 µM in assay [3] and over 50 µM in assay [4].
For `CCOC(=O)[C@]1(C)CCC[C@@]2(C)[C@@H]3CC[C@@]4(C)C[C@]3(CC[C@@H]21)[C@@H]1CN(c2ccc(C)cc2C)N=C14`, the IC50 is 11.2 µM in assay [1], over 50 µM in assay [2], over 50 µM in assay [3] and 28.5 µM in assay [4].
With `CCOC(=O)[C@]1(C)CCC[C@@]2(C)[C@@H]3CC[C@@]4(C)C[C@]3(CC[C@@H]21)[C@@H]1CN(c2cc(C)ccc2C)N=C14`, the IC50 in assay [1] is 12.6 µM; in assay [2], 30.3 µM; in assay [3], over 50 µM; in assay [4], 22.5 µM.
In the case of `CCOC(=O)[C@]1(C)CCC[C@@]2(C)[C@@H]3CC[C@@]4(C)C[C@]3(CC[C@@H]21)[C@@H]1CN(c2cc(C)cc(C)c2)N=C14`, the IC50 in assay [1], in assay [2], in assay [3] and in assay [4] was over 50 µM in each case.
For `CCOC(=O)[C@]1(C)CCC[C@@]2(C)[C@@H]3CC[C@@]4(C)C[C@]3(CC[C@@H]21)c1cnn(-c2ccccc2)c14`, the IC50 in assay [1] is 11.4 µM; in assay [2], 42.5 µM; in assay [3] it was 25.4 µM; in assay [4], 17.6 µM.
Regarding `CCOC(=O)[C@]1(C)CCC[C@@]2(C)[C@@H]3CC[C@@]4(C)C[C@]3(CC[C@@H]21)c1cnn(-c2ccc(Cl)cc2)c14`, the IC50 in assay [1] was 13.8 µM; in assay [2] it was over 50 µM; in assay [3], 35.3 µM; in assay [4], 8.44 µM.
On the same counts, the results for `CCOC(=O)[C@]1(C)CCC[C@@]2(C)[C@@H]3CC[C@@]4(C)C[C@]3(CC[C@@H]21)c1cnn(-c2ccccc2Br)c14` are 11.3 µM, 41.1 µM, 17.4 µM and 30.3 µM.
The corresponding values for `CCOC(=O)[C@]1(C)CCC[C@@]2(C)[C@@H]3CC[C@@]4(C)C[C@]3(CC[C@@H]21)c1cnn(-c2ccccc2[N+](=O)[O-])c14` are 14.3 µM, over 50 µM, 42.3 µM and 15.6 µM.
On the same counts, the results for `CCOC(=O)[C@]1(C)CCC[C@@]2(C)[C@@H]3CC[C@@]4(C)C[C@]3(CC[C@@H]21)c1cnn(-c2ccc([N+](=O)[O-])cc2)c14` are 10.2 µM, over 50 µM, over 50 µM and over 50 µM.
For the compound `CCOC(=O)[C@]1(C)CCC[C@@]2(C)[C@@H]3CC[C@@]4(C)C[C@]3(CC[C@@H]21)c1cnn(-c2cc(Cl)ccc2Cl)c14`, the IC50 in assay [1] is 11.7 µM; in assay [2], over 50 µM; in assay [3], over 50 µM; in assay [4] it was over 50 µM.
On to `CCOC(=O)[C@]1(C)CCC[C@@]2(C)[C@@H]3CC[C@@]4(C)C[C@]3(CC[C@@H]21)c1cnn(-c2ccc(Cl)c(Cl)c2)c14`, for which the IC50 in assay [1] was 17.1 µM; in assay [2], over 50 µM; in assay [3], over 50 µM; in assay [4], over 50 µM.
Consider `CCOC(=O)[C@]1(C)CCC[C@@]2(C)[C@@H]3CC[C@@]4(C)C[C@]3(CC[C@@H]21)c1cnn(-c2cc(Cl)cc(Cl)c2)c14`, for which the IC50 was 15.8 µM in assay [1], over 50 µM in assay [2], over 50 µM in assay [3] and over 50 µM in assay [4].
Consider `CCOC(=O)[C@]1(C)CCC[C@@]2(C)[C@@H]3CC[C@@]4(C)C[C@]3(CC[C@@H]21)c1cnn(-c2cc(C)cc(C)c2)c14`, for which the IC50 in assay [1] was 12.5 µM; in assay [2], over 50 µM; in assay [3] it was over 50 µM; in assay [4], over 50 µM.
On to `CCOC(=O)[C@]1(C)CCC[C@@]2(C)[C@@H]3CC[C@@]4(C)C[C@]3(CC[C@@H]21)[C@@H]1CN(c2ccccc2)N=C14`, for which the IC50 in assay [1] was 14 µM; in assay [2], over 50 µM; in assay [3], 28.3 µM; in assay [4], over 50 µM.
On to `CCOC(=O)[C@]1(C)CCC[C@@]2(C)[C@@H]3CC[C@@]4(C)C[C@]3(CC[C@@H]21)[C@@H]1CN(c2ccccc2F)N=C14`, for which the IC50 in assay [1] is 17.2 µM; in assay [2] it was over 50 µM; in assay [3], 32.6 µM; in assay [4], 34.7 µM.
The corresponding values for `CCOC(=O)[C@]1(C)CCC[C@@]2(C)[C@@H]3CC[C@@]4(C)C[C@]3(CC[C@@H]21)[C@@H]1CN(c2cccc(F)c2)N=C14` are 29.1 µM, over 50 µM, over 50 µM and over 50 µM.
On the same counts, the results for `CCOC(=O)[C@]1(C)CCC[C@@]2(C)[C@@H]3CC[C@@]4(C)C[C@]3(CC[C@@H]21)[C@@H]1CN(c2ccccc2Cl)N=C14` are over 50 µM, over 50 µM, over 50 µM and over 50 µM.
On the same counts, the results for `CCOC(=O)[C@]1(C)CCC[C@@]2(C)[C@@H]3CC[C@@]4(C)C[C@]3(CC[C@@H]21)[C@@H]1CN(c2ccc(Cl)cc2)N=C14` are over 50 µM, over 50 µM, over 50 µM and over 50 µM.
As to `CCOC(=O)[C@]1(C)CCC[C@@]2(C)[C@@H]3CC[C@@]4(C)C[C@]3(CC[C@@H]21)[C@@H]1CN(c2cccc(Br)c2)N=C14`, the IC50 in assay [1] is 25.1 µM; in assay [2], over 50 µM; in assay [3] it was over 50 µM; in assay [4] it was over 50 µM.
In the case of `CCOC(=O)[C@]1(C)CCC[C@@]2(C)[C@@H]3CC[C@@]4(C)C[C@]3(CC[C@@H]21)[C@@H]1CN(c2ccc([N+](=O)[O-])cc2)N=C14`, the IC50 in assay [1], in assay [2], in assay [3] and in assay [4] was over 50 µM in each case.
